In ChEMBL document CHEMBL2321839, “Novel limonene and citral based 2,5-disubstituted-1,3,4-oxadiazoles: a natural product coupled approach to semicarbazones for antiepileptic activity” (Bioorg Med Chem Lett, 2013):
Calls of active or inactive are those of the source. No cut-off for these calls is given here.

Tests used:
[1] = system: Mus musculus; assay: Antiepileptic activity in ip dosed Swiss albino mouse assessed as protection against maximal-electric shock-induced seizures after 0.5 hrs; format: functional; settings: read-out: MED
Summary of the method: (§1)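 Male Swiss albino mice (18–25 g), compounds given ip at 30, 100 and 300 mg/kg. Seizures induced by maximal electroshock (MES) or subcutaneous pentylenetetrazole (scPTZ). Protection scored at 0.5 and 4.0 h after dosing.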

[2] = system: Mus musculus; assay: Neurotoxicity against Swiss albino mouse by rotarod test at 300 mg/kg, ip after 4 hrs; format: toxicity, organism-based; set-up: dose 300 mg/kg, route intraperitoneal; settings: in vivo
Summary of the method: (§2)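 Acute neurotoxicity tested by rotorod in male Swiss albino mice (18–25 g) given 30, 100 or 300 mg/kg ip. Read at 0.5 and 4.0 h post-dose. Result is the minimal dose causing toxicity in half or more of the animals; a dash means none up to 300 mg/kg.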

[3] = system: Rattus norvegicus; assay: Neurotoxicity in Wistar rat at 30 mg/kg, po measured at 1 hr by rotarod test; format: toxicity, organism-based; set-up: dose 30 mg/kg, route oral; settings: in vivo
Summary of the method: (§3)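 Neurotoxicity assessed in Wistar rats (100–150 g) after a 30 mg/kg oral dose, read at 0.25, 0.5, 1, 2 and 4 h.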

[4] = system: Rattus norvegicus; assay: Neurotoxicity in Wistar rat at 30 mg/kg, po measured at 0.5 hrs by rotarod test; format: toxicity, organism-based; set-up: dose 30 mg/kg, route oral; settings: in vivo; summary of the method: as §3
[5] = system: Mus musculus; assay: Antiepileptic activity in ip dosed Swiss albino mouse assessed as protection against scPTZ-induced seizures after 0.5 hrs; format: functional; settings: read-out: MED; summary of the method: as §1
[6] = system: Rattus norvegicus; assay: Antiepileptic activity in Wistar rat assessed as protection against maximal electric shock-induced seizures at 30 mg/kg, po measured at 1 hr; format: functional
Summary of the method: (§4)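 Single oral dose of 30 mg/kg in Wistar rats (100–150 g), tested by MES challenge at 0.25, 0.5, 1, 2 and 4 h.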

[7] = system: Mus musculus; assay: Antiepileptic activity in ip dosed Swiss albino mouse assessed as protection against maximal-electric shock-induced seizures after 4 hrs; format: functional; settings: read-out: MED; summary of the method: as §1
[8] = system: Rattus norvegicus; assay: Antiepileptic activity in Wistar rat assessed as GABA level in medulla oblangata per 100 mg at 100 mg/kg ip after 2 hrs (reference value: 31.86 +/- 4.65 ug); format: functional, Medulla oblongata; settings: route intraperitoneal
[9] = system: Rattus norvegicus; assay: Antiepileptic activity in ip dosed Wistar rat assessed as protection against scSTY-induced seizures after 4 hrs; format: functional; settings: read-out: MED
Summary of the method: (§5)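 Male Wistar rats (100–150 g), compounds given ip at 30, 100 and 300 mg/kg. Seizures induced by subcutaneous strychnine (scSTY). Activity read 0.5 and 4.0 h after dosing. Reported as the minimal dose active in at least half of the animals; a dash means no activity at 300 mg/kg.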

[10] = system: Mus musculus; assay: Neurotoxicity against Swiss albino mouse by rotarod test at 300 mg/kg, ip after 0.5 hrs; format: toxicity, organism-based; set-up: dose 300 mg/kg, route intraperitoneal; settings: in vivo; summary of the method: as §2
[11] = system: Mus musculus; assay: Antiepileptic activity in ip dosed Swiss albino mouse assessed as protection against scPTZ-induced seizures after 4 hrs; format: functional; settings: read-out: MED; summary of the method: as §1
[12] = system: Rattus norvegicus; assay: Antiepileptic activity in Wistar rat assessed as protection against scSTY-induced seizures at 300 mg/kg, ip measured after 0.5 hrs; format: functional, organism-based; set-up: dose 300 mg/kg; summary of the method: as §5
[13] = system: Rattus norvegicus; assay: Antiepileptic activity in Wistar rat assessed as protection against maximal electric shock-induced seizures at 30 mg/kg, po measured at 2 hrs; format: functional; summary of the method: as §4
[14] = system: Rattus norvegicus; assay: Antiepileptic activity in Wistar rat assessed as protection against maximal electric shock-induced seizures at 30 mg/kg, po measured at 4 hrs; format: functional; summary of the method: as §4
[15] = system: Rattus norvegicus; assay: Antiepileptic activity in Wistar rat assessed as protection against maximal electric shock-induced seizures at 30 mg/kg, po measured at 0.25 hrs; format: functional; summary of the method: as §4
[16] = system: Rattus norvegicus; assay: Neurotoxicity in Wistar rat at 30 mg/kg, po measured at 2 hrs by rotarod test; format: toxicity, organism-based; set-up: dose 30 mg/kg, route oral; settings: in vivo; summary of the method: as §3
[17] = system: Rattus norvegicus; assay: Neurotoxicity in Wistar rat at 30 mg/kg, po measured at 4 hrs by rotarod test; format: toxicity, organism-based; set-up: dose 30 mg/kg, route oral; settings: in vivo; summary of the method: as §3
[18] = system: Rattus norvegicus; assay: Antiepileptic activity in Wistar rat assessed as protection against maximal electric shock-induced seizures at 30 mg/kg, po measured at 0.5 hrs; format: functional; summary of the method: as §4
[19] = system: Rattus norvegicus; assay: Antiepileptic activity in Wistar rat assessed as GABA level in midbrain per 100 mg at 100 mg/kg ip after 2 hrs (reference value: 35.42 +/- 2.14 ug); format: functional; settings: route intraperitoneal
[20] = system: Rattus norvegicus; assay: Antiepileptic activity in Wistar rat assessed as GABA level in cerebellum per 100 mg at 100 mg/kg ip after 2 hrs (reference value: 23.48+/- 2.48 ug); format: functional; settings: route intraperitoneal
[21] = system: Rattus norvegicus; assay: Neurotoxicity in Wistar rat at 30 mg/kg, po measured at 0.25 hrs by rotarod test; format: toxicity, organism-based; set-up: dose 30 mg/kg, route oral; settings: in vivo; summary of the method: as §3
[22] = system: Rattus norvegicus; assay: Antiepileptic activity in Wistar rat assessed as protection against scSTY-induced seizures at 300 mg/kg, ip measured after 4 hrs; format: functional, organism-based; set-up: dose 300 mg/kg; summary of the method: as §5
[23] = system: Mus musculus; assay: Antiepileptic activity in Swiss albino mouse assessed as protection against maximal-electric shock-induced seizures at 300 mg/kg, ip measured after 4 hrs; format: functional, organism-based; set-up: dose 300 mg/kg; summary of the method: as §1
[24] = system: Mus musculus; assay: Antiepileptic activity in Swiss albino mouse assessed as protection against scPTZ-induced seizures at 300 mg/kg, ip measured after 4 hrs; format: functional, organism-based; set-up: dose 300 mg/kg; summary of the method: as §1
[25] = system: Rattus norvegicus; assay: Antiepileptic activity in ip dosed Wistar rat assessed as protection against scSTY-induced seizures after 0.5 hrs; format: functional; settings: read-out: MED
Summary of the method: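 Subcutaneous strychnine seizure test in Wistar rats (male, 100–150 g), compounds given ip at 30, 100 and 300 mg/kg. Protection read 0.5 and 4.0 h after dosing.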

[26] = system: Mus musculus; assay: Antiepileptic activity in Swiss albino mouse assessed as protection against scPTZ-induced seizures at 300 mg/kg, ip measured after 0.5 hrs; format: functional, organism-based; set-up: dose 300 mg/kg; summary of the method: as §1
[27] = system: Rattus norvegicus; assay: Antiepileptic activity in Wistar rat assessed as GABA level in cerebellum per 100 mg at 30 mg/kg ip after 2 hrs (reference value: 23.48+/- 2.48 ug); format: functional; settings: route intraperitoneal
[28] = system: Rattus norvegicus; assay: Antiepileptic activity in Wistar rat assessed as GABA level in medulla oblangata per 100 mg at 30 mg/kg ip after 2 hrs (reference value: 31.86 +/- 4.65 ug); format: functional, Medulla oblongata; settings: route intraperitoneal
[29] = system: Rattus norvegicus; assay: Antiepileptic activity in Wistar rat assessed as GABA level in midbrain per 100 mg at 30 mg/kg ip after 2 hrs (reference value: 35.42 +/- 2.14 ug); format: functional; settings: route intraperitoneal
[30] = system: Mus musculus; assay: Antiepileptic activity in Swiss albino mouse assessed as protection against maximal-electric shock-induced seizures at 300 mg/kg, ip measured after 0.5 hrs; format: functional, organism-based; set-up: dose 300 mg/kg; summary of the method: as §1
[31] = system: Mus musculus; assay: Neurotoxicity against ip dosed Swiss albino mouse after 4 hrs by rotarod test; format: toxicity, organism-based; settings: in vivo; summary of the method: as §2
[32] = system: Mus musculus; assay: Neurotoxicity against ip dosed Swiss albino mouse after 0.5 hrs by rotarod test; format: toxicity, organism-based; settings: in vivo; summary of the method: as §2

SMILES: C=C(C)[C@@H]1CC=C(C)/C(=N/NC(=O)Nc2nnc(-c3ccc([N+](=O)[O-])cc3)o2)C1
- minimal effective dose [1]: 100 mg/kg
- Activity [2]: Non-toxic
- Activity [3]: Non-toxic
- Activity [4]: Non-toxic
- minimal effective dose [5]: 100 mg/kg
- Activity [6]: 25%
- minimal effective dose [7]: 300 mg/kg
- Activity [8]: 48.59 µg
- minimal effective dose [9]: 300 mg/kg
- Activity [10]: Non-toxic
- minimal effective dose [11]: 300 mg/kg
- Activity [12]: inactive
- Activity [13]: 50%
- Activity [14]: 50%
- Activity [15]: 75%
- Activity [16]: Non-toxic
- Activity [17]: Non-toxic
- Activity [18]: 25%
- Activity [19]: 66.6 µg
- Activity [20]: 28.64 µg
- Activity [21]: Non-toxic

SMILES: CCCC(CCC)C(=O)[O-].[Na+] [VALPROATE SODIUM]
- minimal effective dose [1]: 300 mg/kg
- Activity [2]: Non-toxic
- minimal effective dose [5]: 300 mg/kg
- Activity [22]: inactive
- Activity [10]: Non-toxic
- Activity [23]: inactive
- Activity [24]: inactive
- minimal effective dose [25]: 300 mg/kg

SMILES: C=C(C)[C@@H]1CC=C(C)/C(=N/NC(=O)Nc2nnc(-c3ccc(F)cc3)o2)C1
- minimal effective dose [1]: 100 mg/kg
- Activity [2]: Non-toxic
- Activity [3]: 0%
- Activity [4]: Non-toxic
- Activity [6]: 0%
- minimal effective dose [7]: 300 mg/kg
- Activity [8]: 42.4 µg
- minimal effective dose [9]: 300 mg/kg
- Activity [10]: Non-toxic
- minimal effective dose [11]: 300 mg/kg
- Activity [12]: inactive
- Activity [13]: 25%
- Activity [14]: inactive
- Activity [15]: 25%
- Activity [16]: Non-toxic
- Activity [17]: Non-toxic
- Activity [18]: 25%
- Activity [19]: 43.56 µg
- Activity [26]: inactive
- Activity [20]: 28.42 µg
- Activity [21]: Non-toxic

SMILES: CN1C(=O)CC(=O)N(c2ccccc2)c2cc(Cl)ccc21 [CLOBAZAM]
- Activity [27]: 35.44 µg
- Activity [28]: 47.53 µg
- Activity [29]: 69.51 µg

SMILES: CCC1(C)CC(=O)NC1=O (centres undefined) [ETHOSUXIMIDE]
- Activity [2]: Non-toxic
- minimal effective dose [5]: 100 mg/kg
- Activity [22]: inactive
- Activity [10]: Non-toxic
- Activity [30]: inactive
- minimal effective dose [11]: 300 mg/kg
- Activity [23]: inactive
- minimal effective dose [25]: 300 mg/kg

SMILES: NC(=O)N1c2ccccc2C=Cc2ccccc21 [CARBAMAZEPINE]
- MTC [31]: 300 mg/kg
- minimal effective dose [1]: 30 mg/kg
- minimal effective dose [5]: 100 mg/kg
- Activity [22]: inactive
- minimal effective dose [7]: 100 mg/kg
- minimal effective dose [11]: 300 mg/kg
- Activity [12]: inactive
- MTC [32]: 100 mg/kg
